Compound activity (PubChem)
RGS4 act = RGS4 potentiation or activation. HEK293 M3R/inducible RGS4, carbachol calcium flux Fluo4; hits give low values. B-score at 10 µM. hit rate 0.92% among 310,000. AID 463111;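 active = B-score of the integrated calcium signal more than 4 SD below the library mean, with starting fluorescence not abnormally high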;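 note: negative B-score means reduced calcium response which marks RGS4 activation or potentiation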
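test system = M3R-expressing HEK293 line, RGS4 induced by doxycycline | probe or stimulus = carbachol at ECmax as muscarinic agonist stimulus | timing = dye loading 30 min 37 °C, buffer rest 30 min RT | signal = calcium dye Fluo4 fluorescence | evaluation = B score from integrated fluorescence ratio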
MrgX1 ag = human MrgX1 receptor agonism, primary screen; hit rate 0.44% among 310,000; B-score at 10 µM; MrgX1-HEK293 cells, Fluo-4 calcium fluorescence, agonist mode; hits give high values;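 active = calcium response B-score plate-corrected fluorescence ratio at least 3 library SD, with starting fluorescence B-score inside 5 SD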
Target sequence (Q96LB2 whole entry, looked up): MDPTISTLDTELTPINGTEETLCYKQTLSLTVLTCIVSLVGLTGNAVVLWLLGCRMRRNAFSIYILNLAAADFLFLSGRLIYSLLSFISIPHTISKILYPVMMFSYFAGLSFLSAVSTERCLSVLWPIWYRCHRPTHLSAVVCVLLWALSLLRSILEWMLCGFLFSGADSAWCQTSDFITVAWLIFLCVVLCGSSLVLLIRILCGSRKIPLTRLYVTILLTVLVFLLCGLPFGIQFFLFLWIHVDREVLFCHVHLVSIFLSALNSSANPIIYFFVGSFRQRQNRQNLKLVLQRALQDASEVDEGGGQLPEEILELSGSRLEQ
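Test system: Stable human MrgX1 HEK293 cell line | Schedule: Overnight plating before 1 h dye loading | Read-out basis: Baseline-normalised fluorescence change ratio, B-scored | Detection: Kinetic calcium dye fluorescence, Fluo-4 NW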
MrgX1 antag = blocks BAM8-22 activation of human MrgX1 receptor; Q96LB2; MRGX1-HEK293 calcium flux, Fluo-4, BAM8-22 antagonism; hits give low values; B-score at 10 µM; hit rate 1.3% among 310,000;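 active = calcium-response B-score plate-corrected more than 3 library SD below zero, starting fluorescence within 5 deviations, no agonist response on first addition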;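 note: peak minus trough fluorescence over baseline after final BAM8-22 challenge near maximal dose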
RGS4 block = human RGS4 inhibition; B-score at 10 µM; HEK293 M3R/RGS4 inducible, Fluo-4 calcium flux; hits give high values; triggered by carbachol at its EC20; hit rate 0.45% among 310,000; AID 463165; P49798;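 active = B-score, a plate-corrected calcium signal, over three deviations above library mean, with baseline fluorescence within five deviations of library mean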;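 note: RGS4 expression induced by doxycycline in cells with stable M3 receptor; B-score is computed from the integrated fluorescence ratio over baseline after carbachol; higher B-score means a larger calcium signal and so more RGS4 inhibition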
Target sequence (P49798 whole entry, looked up): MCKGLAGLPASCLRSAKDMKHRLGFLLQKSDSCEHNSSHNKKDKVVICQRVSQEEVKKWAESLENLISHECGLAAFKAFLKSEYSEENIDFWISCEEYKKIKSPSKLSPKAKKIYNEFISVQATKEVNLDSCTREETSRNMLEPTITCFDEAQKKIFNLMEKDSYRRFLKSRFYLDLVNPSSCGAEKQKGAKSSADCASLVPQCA
MrgX1 allo act = allosterically activates human MrgX1 receptor signaling. MrgX1-HEK293, Fluo-4 calcium flux, FDSS; hits give high values. hit rate 0.63% among 310,000. B-score at 10 µM. AID 588675. Q96LB2;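 active = plate-corrected calcium response at least 3 library SD above typical, normal starting fluorescence, not activating the receptor alone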;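 note: compound read alongside a low EC10 to EC30 dose of BAM8-22 agonist; peak minus trough fluorescence over baseline measured at the second addition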
MrgX1 allo conf = confirmation of human MrgX1 receptor positive allosteric modulators. shares compounds with MrgX1 allo act. MrgX1-HEK293, Fluo-4 calcium fluorescence, FDSS. activation (ratio percentage), % at 10 µM. hit rate 13% among 1,200;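 active = ratio at least 3 SD above the weak peptide control, stable starting fluorescence, no direct agonism earlier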;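 note: compound followed by low BAM8-22 agonist challenge near EC20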
HEK293 Ca flux = MrgX1 antagonist counter-screen hit in parental HEK293 cells; hit rate 2% among 4,000; Fluo-4 calcium fluorescence, FDSS; shares compounds with MrgX1 antag; fluorescence ratio F(max-min)/F0 at 10 µM;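 active = duplicate-averaged calcium fluorescence ratio at least three times the standard deviation of buffer wells, a nonspecific response in parental cells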
HEK293 Ca counter = activity in parental HEK293 cells without MrgX1; shares compounds with MrgX1 antag; parental HEK293 calcium flux, Fluo-4 fluorescence ratio; hits give high values; fluorescence ratio F(max-min)/F0 at 10 µM; hit rate 0.4% among 4,000; AID 624114;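 active = calcium fluorescence ratio, averaged over duplicates, at least 3 SD of the buffer-well ratio, meaning a nonspecific response in receptor-free cells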;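 note: untransfected parental HEK293 lacking MrgX1 used as counterscreen for MrgX1 allosteric activators; fluorescence change taken during the second addition on a kinetic imager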
HEK293 Ca cntr2 = MrgX1 activator counter-screen hit in parental HEK293 cells; shares compounds with MrgX1 antag; Fluo-4 calcium fluorescence (FDSS); hits give high values; fluorescence ratio F(max-min)/F0 at 10 µM; hit rate 8.7% among 4,000; AID 624115;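 active = calcium fluorescence ratio at least three times the spread of buffer wells, meaning a non-specific response in parental cells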
Large screens that a line does not name were inactive (follow-up assays come after a bar, where shown). Compounds with a hit are over-represented: about 3.5% of the library has one in this group of screens.

CCN1CCN(CC(=O)N/N=C/c2cc(Br)cs2)CC1	none
COC(=O)C1=C(C)OC(N)=C(C#N)C1c1ccco1 (stereo not given)	none
CCc1ccc(C(N)=S)cc1	MrgX1 allo act 9 | MrgX1 allo conf inactive | HEK293 Ca flux inactive | HEK293 Ca counter inactive | HEK293 Ca cntr2 inactive
N#Cc1c(-c2ccccc2)cc(-c2ccccc2)nc1SCC(=O)NCC(=O)O	MrgX1 allo act 19 | MrgX1 allo conf inactive | HEK293 Ca flux inactive | HEK293 Ca counter inactive | HEK293 Ca cntr2 inactive
CCCCCCC1CC(CSC(=N)N)OC1=O (stereo not given)	MrgX1 allo act 6.5 | MrgX1 allo conf inactive | HEK293 Ca flux inactive | HEK293 Ca counter inactive | HEK293 Ca cntr2 inactive
CCN(C(=O)c1cccs1)C1CCS(=O)(=O)C1 (stereo not given)	none (no result: MrgX1 ag, MrgX1 antag, MrgX1 allo act)
COC(=O)NNC(=O)c1ccc(Cl)cc1Cl	none
Cc1n[nH]c(C)c1S(=O)(=O)Nc1ccc2c(c1)OCCO2	none
Cc1ccccc1NC(=O)C1CCC(C)(C(=O)O)C1(C)C (stereo not given)	none
O=C(Cc1ccc([N+](=O)[O-])cc1)N1CCCCCC1	none
O=C(NCCCN1CCOCC1)c1ccc(CSc2ccc(Cl)cc2)cc1	MrgX1 allo act 9.1 | MrgX1 allo conf inactive | HEK293 Ca flux inactive | HEK293 Ca counter inactive | HEK293 Ca cntr2 inactive
O=C(c1ccco1)[C@@H]1[C@@H]2C(=O)N(c3ccccc3)C(=O)[C@@H]2C2c3ccccc3C=CN21 (stereo not given in full)	none
O=C(Nc1ccccc1C(=O)O)c1cccc(NC(=O)c2ccc(Br)o2)c1	MrgX1 allo act 17.1 | MrgX1 allo conf inactive | HEK293 Ca flux inactive | HEK293 Ca counter inactive | HEK293 Ca cntr2 inactive
CCOc1c(Cl)cc(CNc2ccc(S(N)(=O)=O)cc2)cc1OC	none
CCC(C)c1ccccc1NC(=S)NC(=O)c1ccco1 (stereo not given)	MrgX1 allo act 7.4 | MrgX1 allo conf inactive | HEK293 Ca flux inactive | HEK293 Ca counter inactive | HEK293 Ca cntr2 inactive
COc1ccccc1C(=O)NCC(=O)NCCc1ccc(Cl)cc1	none
CC(O)(C#CCN1CCCC1)c1ccccc1 (stereo not given)	none
CCOC(=O)c1c(-c2ccccc2)csc1NC(=O)/C(C#N)=C/c1ccc(O)c(OC)c1	MrgX1 allo act 117 | MrgX1 allo conf inactive | HEK293 Ca flux 0.049 | HEK293 Ca counter inactive | HEK293 Ca cntr2 84.5
CC(=O)N1CCc2cc(Br)cc(S(=O)(=O)NCCN3CCCCC3C)c21 (stereo not given)	MrgX1 allo act 9.07 | MrgX1 allo conf inactive | HEK293 Ca flux inactive | HEK293 Ca counter inactive | HEK293 Ca cntr2 inactive
N#Cc1nc(-c2cccs2)oc1NCc1ccccc1Cl	none
COC(=O)C(C(=O)OC)C(C[N+](=O)[O-])c1ccc(OC)c(OC)c1 (stereo not given)	none
CCOc1cc(C)c(Cl)cc1S(=O)(=O)N(CC)CC	MrgX1 allo act 7.5 | MrgX1 allo conf inactive | HEK293 Ca flux inactive | HEK293 Ca counter inactive | HEK293 Ca cntr2 inactive
CCc1cccc(OCC(=O)Nc2ccccc2N2CCCC2)c1	MrgX1 allo act 19 | MrgX1 allo conf inactive | HEK293 Ca flux inactive | HEK293 Ca counter inactive | HEK293 Ca cntr2 inactive
Cc1cc(OC(C)C(=O)NCc2ccncc2)c2c(C)c(C)c(=O)oc2c1 (stereo not given)	none
CC/C(CC(C)(C)c1ccccc1)=N\O	none
Cc1nnc2ccc(-c3ccc(NS(=O)(=O)c4ccc(F)cc4F)cc3)nn12	MrgX1 allo act 9.7 | MrgX1 allo conf inactive | HEK293 Ca flux inactive | HEK293 Ca counter inactive | HEK293 Ca cntr2 inactive
CC(=O)Nc1ccc(NC(=O)CSc2nnc(-c3ccco3)n2Cc2ccco2)cc1	MrgX1 allo act 7.01 | MrgX1 allo conf inactive | HEK293 Ca flux inactive | HEK293 Ca counter inactive | HEK293 Ca cntr2 inactive
S=C(NCCCN1CCOCC1)Nc1cccc(Cl)c1	MrgX1 allo act 11 | MrgX1 allo conf inactive | HEK293 Ca flux inactive | HEK293 Ca counter inactive | HEK293 Ca cntr2 inactive
Cc1ccccc1-n1ncc2c1CC(C)(C)CC2NC(=O)c1snnc1C (stereo not given)	MrgX1 allo act 10.4 | MrgX1 allo conf 7.8% | HEK293 Ca flux inactive | HEK293 Ca counter inactive | HEK293 Ca cntr2 inactive
COCCCNC(=O)N1c2ccccc2Sc2ccccc21	none
CCN(c1ccccc1)S(=O)(=O)c1ccc(N)c(OC)c1	MrgX1 allo act 6.6 | MrgX1 allo conf inactive | HEK293 Ca flux inactive | HEK293 Ca counter inactive | HEK293 Ca cntr2 inactive
O=S(=O)(NC(=S)NC1CCCCC1)c1ccc(Cl)cc1	MrgX1 allo act 17 | MrgX1 allo conf 23% | HEK293 Ca flux inactive | HEK293 Ca counter inactive | HEK293 Ca cntr2 inactive
CC1CCN(CC(=O)Nc2ccc(Br)cc2[N+](=O)[O-])CC1	none
O=C(O)C1CCCN(S(=O)(=O)c2ccc(Br)s2)C1 (stereo not given)	MrgX1 allo act 6.6 | MrgX1 allo conf inactive | HEK293 Ca flux inactive | HEK293 Ca counter inactive | HEK293 Ca cntr2 inactive
S=c1[nH]nc(C2CCCCC2)n1/N=C/c1ccc(Br)s1	none
NC(=O)[C@@H]1CCCN1Cc1c(C(=O)N2CCc3ccccc3C2)nc2ccc(Cl)cn12	none
COC(=O)c1sc(-c2ccc(Cl)cc2)cc1NC(=O)COCC(=O)O	none
O=C(C1CCCN(S(=O)(=O)c2cccs2)C1)N1CCc2ccccc2C1 (stereo not given)	MrgX1 allo act 9.6 | MrgX1 allo conf inactive | HEK293 Ca flux inactive | HEK293 Ca counter inactive | HEK293 Ca cntr2 inactive
CCNC(=O)c1ccc(C23CC4CC(CC(C4)C2)C3)o1	none
Cn1cnnc1SCC(=O)NC1CCCN(Cc2ccccc2F)C1 (stereo not given)	none
N#C/C(=C/c1ccc(N2CCCCC2)o1)C(=O)Nc1ccc2ccccc2c1	none (no result: MrgX1 ag, MrgX1 antag, MrgX1 allo act)
O=C(Nc1cccc(S(=O)(=O)NC2=NCCC2)c1)c1cc(-c2ccco2)nc2ccccc12	none
N#Cc1c(-c2ccccc2)cc(-c2ccccc2)nc1SCCC(=O)O	none
CCOC(=O)C(C)NC(=O)c1cn(-c2ccc(OC)cc2)c(=O)c2ccccc12 (stereo not given)	none
N#CCSc1nnc(COc2ccc3ccccc3c2)o1	MrgX1 allo act 25 | MrgX1 allo conf inactive | HEK293 Ca flux inactive | HEK293 Ca counter inactive | HEK293 Ca cntr2 inactive
COCCN(C(=S)Nc1cccc(C)c1)C(C)c1cccs1 (stereo not given)	none
